Source: ChEMBL document CHEMBL1155016, “Locking the two ends of tetrapeptidic HTLV-I protease inhibitors inside the enzyme” (Bioorg Med Chem, 2008)

How the values were obtained:
[1] = target: Protease (Human immunodeficiency virus 1) (UniProt Q9YQ12); assay: Inhibition of HIV1 protease at 50 nM
Protease = Protease (Human T-cell leukemia virus type I, UniProt Q82134, L40I); assay: Inhibition of HTLV1 protease L40I mutant
Method in brief: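 HTLV-I protease carrying the L40I substitution, which blocks autolysis and stabilises the enzyme; run by the group's earlier reported protocol; potency given as IC50 in nM.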

Chain of Protease (Human immunodeficiency virus 1) (Q9YQ12 as listed by the source): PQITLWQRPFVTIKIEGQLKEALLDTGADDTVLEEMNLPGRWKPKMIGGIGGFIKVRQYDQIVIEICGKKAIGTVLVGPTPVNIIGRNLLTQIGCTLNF
Chain of Protease (Q82134 entry or part of it L40I): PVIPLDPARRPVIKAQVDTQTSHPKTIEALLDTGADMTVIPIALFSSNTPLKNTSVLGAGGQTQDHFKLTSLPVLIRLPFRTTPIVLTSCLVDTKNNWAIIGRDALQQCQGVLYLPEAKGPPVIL

Row | SMILES | inhibition [1] | IC50 (Protease)
1 | CC(C)(C)[C@H](NC(=O)[C@@H](NC(=O)C1CC1)c1ccccc1)C(=O)N[C@@H](Cc1ccccc1)[C@H](O)C(=O)N1CSC(C)(C)[C@H]1C(=O)NCC1CC1 | > 98% | 142 nM
2 | CCCC(=O)N[C@H](C(=O)N[C@H](C(=O)N[C@@H](Cc1ccccc1)[C@H](O)C(=O)N1CSC(C)(C)[C@H]1C(=O)NCC(C)C)C(C)(C)C)c1ccccc1 | > 98% | 104 nM
3 | CC(=O)N[C@H](C(=O)N[C@H](C(=O)N[C@@H](Cc1ccccc1)[C@H](O)C(=O)N1CSC(C)(C)[C@H]1C(=O)NCC(C)(C)C)C(C)(C)C)c1ccccc1 | > 98% | 113 nM
